T cruzi intra: blocks T. cruzi growth inside host cells. intracellular Trypanosoma cruzi in host cells, plate reader. activity score (inhibition), % at 5.01 µM. AID 651903. 22,000 compounds, 4.9% hits; in the data active = activity score above about 55%;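 note: parasites and compound incubated about four days before reading; 0% = median of neutral control wells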
A1 apoptosis 2: A1 inhibition read as caspase activation; MEF A1-2A-BIM cells, caspase-Glo luminescence, 3 h; percent of clofoctol response, DMSO zero; AID 2465; caspase activation, % (concentration not given with the values); 24,000 tested, under 10 active; in the data active = caspase activation above about 5.9%
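Evaluation: Caspase-3/7 activity from luminescence increase | Assay system: A1-2A-BIM mouse embryonic fibroblasts | Quantity: 2500 MEF cells/well | Medium: RPMI-1640 plus 10% FBS | Detection: Caspase-Glo 3/7 luminescence, 1 h at room temperature | Dosing: 50 nL compound per well, pinned | Timing: Cells settled overnight, compound exposure 3 h at 37 °C, 5% CO2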
INS-1E rescue: INS-1E beta cell protection from cytokine death; AID 488910; 20,000 compounds, 0.1% hits; protection from cytokine-induced ATP loss, % at 10 µM; INS-1E cytokine-induced death, ATP luminescence, 48 h; normalised: neutral wells 0, positive control 100;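 active = mean replicate protection from cytokine-induced ATP loss at least 50% and at least 75% of replicates each reaching 50%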
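assay system = INS-1E rat insulinoma cells | amount = 8000 cells per well | medium = phenol-red-free RPMI with 5% fetal bovine serum | doses = one compound concentration, pin transfer | timing = 48 h cytokine plus compound treatment, 10 min reagent incubation | also added = IL-1β, TNF-α and IFN-γ cytokine mix | signal = CellTiter-Glo luminescence measuring cellular ATP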
The depositor's hits bear a star; nt = no result shown. Many of the other results were omitted from the sample, so hits are more common in it than they were.

SMILES	T cruzi intra	A1 apoptosis 2	INS-1E rescue
C[C@@H]1CN([C@H](C)CO)C(=O)c2cccc(NC(=O)c3nc4ccccc4s3)c2O[C@@H]1CN(C)Cc1ccccc1	23	-1	-56
CC(C)NC(=O)Nc1ccc2c(c1)CC(=O)N([C@@H](C)CO)C[C@@H](C)[C@@H](CN(C)Cc1ccc(C(=O)Nc3ccccc3N)cc1)O2	40	nt	-23
COc1ccc(S(=O)(=O)Nc2ccc3c(c2)CC(=O)N([C@H](C)CO)C[C@@H](C)[C@@H](CN(C)Cc2ccc(Cl)c(Cl)c2)O3)cc1	55*	-1	-12
C[C@@H]1CN([C@H](C)CO)C(=O)Cc2cc(NS(=O)(=O)c3ccc(Cl)cc3)ccc2O[C@H]1CN(C)Cc1ccc2c(c1)OCO2	64*	1	-6
COc1ccc(S(=O)(=O)N(C)C[C@@H]2Oc3ccc(NS(=O)(=O)c4ccc(C)cc4)cc3CC(=O)N([C@@H](C)CO)C[C@@H]2C)cc1	-4	nt	9
COc1ccc(S(=O)(=O)N(C)C[C@@H]2Oc3ccc(NS(=O)(=O)c4ccc(C)cc4)cc3C(=O)N([C@@H](C)CO)C[C@H]2C)cc1	7	1	-4
C[C@H]1CCCCO[C@H](CN(C)Cc2ccc3c(c2)OCO3)[C@@H](C)CN([C@@H](C)CO)C(=O)c2cc(NC(=O)Nc3ccc4c(c3)OCO4)ccc2O1	nt	1	nt
C[C@H]1CN([C@@H](C)CO)C(=O)c2cccc(NC(=O)C3CC3)c2O[C@H]1CN(C)Cc1ccc(Oc2ccccc2)cc1	-3	nt	-6
C[C@@H]1CN([C@H](C)CO)C(=O)Cc2cc(NS(=O)(=O)c3ccccc3)ccc2O[C@@H]1CN(C)Cc1ccc(Oc2ccccc2)cc1	71*	-1	-23
C[C@H](CO)N1C[C@H](C)[C@H](CN(C)S(=O)(=O)c2ccccc2)Oc2ncc(C#Cc3ccccc3)cc2C1=O	48	1	nt
C[C@H]1CN([C@@H](C)CO)C(=O)Cc2cc(NC(=O)CCC(F)(F)F)ccc2O[C@@H]1CN(C)Cc1ccc(Oc2ccccc2)cc1	59*	-1	-11
C[C@H]1CN([C@@H](C)CO)C(=O)c2cccc(NC(=O)Nc3ccccc3)c2O[C@@H]1CN(C)Cc1ccc(C(=O)Nc2ccccc2N)cc1	74*	-1	17
C[C@@H]1CCCCO[C@@H](CN(C)S(=O)(=O)c2ccccc2)[C@@H](C)CN([C@H](C)CO)C(=O)c2cc(NC(=O)Nc3ccc4c(c3)OCO4)ccc2O1	1	-2	15
COc1cccc(S(=O)(=O)N(C)C[C@@H]2Oc3ncc(C#Cc4ccc(F)cc4)cc3C(=O)N([C@H](C)CO)C[C@@H]2C)c1	73*	-1	nt
C[C@@H]1CCCCO[C@@H](CN(C)S(=O)(=O)c2ccc(F)cc2)[C@@H](C)CN([C@H](C)CO)C(=O)c2cc(NC(=O)Nc3cccc4ccccc34)ccc2O1	8	1	-12
C[C@@H]1CN([C@H](C)CO)C(=O)c2cccc(NS(=O)(=O)c3ccccc3)c2O[C@@H]1CN(C)Cc1ccc(-c2ccccc2)cc1	14	nt	-11
C[C@@H]1CN([C@@H](C)CO)C(=O)c2cc(NC(=O)Nc3cccc4ccccc34)ccc2O[C@H]1CN(C)Cc1ccc(C(=O)Nc2ccccc2N)cc1	41	nt	-20
C[C@H](CO)N1C[C@H](C)[C@H](CN(C)S(=O)(=O)c2ccc(Cl)cc2)Oc2c(NC(=O)c3ccc(-c4nccs4)cc3)cccc2C1=O	63*	-1	-37
C[C@H](CO)N1C[C@H](C)[C@H](CN(C)CC2CCCCC2)Oc2ccc(NC(=O)Nc3cccc4ccccc34)cc2CC1=O	61*	nt	4
COc1ccc(NC(=O)Nc2ccc3c(c2)CC(=O)N([C@H](C)CO)C[C@@H](C)[C@@H](CN(C)Cc2ccc(C(=O)Nc4ccccc4N)cc2)O3)cc1	66*	1	-8
C[C@H]1CN([C@@H](C)CO)C(=O)c2cc(NS(=O)(=O)c3cccs3)ccc2O[C@@H]1CN(C)S(=O)(=O)c1cn(C)cn1	nt	2	nt
C[C@@H]1CN([C@@H](C)CO)C(=O)Cc2cc(NS(=O)(=O)c3ccc(F)cc3)ccc2O[C@H]1CN(C)Cc1ccc(Oc2ccccc2)cc1	nt	1	nt
C[C@@H]1CN([C@H](C)CO)C(=O)c2cccc(NC(=O)C3CCCCC3)c2O[C@H]1CN(C)Cc1ccc(C(F)(F)F)cc1	78*	nt	-54
COc1ccc(S(=O)(=O)Nc2ccc3c(c2)CC(=O)N([C@H](C)CO)C[C@H](C)[C@@H](CN(C)Cc2ccc(Cl)c(Cl)c2)O3)cc1	nt	-1	nt
C[C@H]1CCCCO[C@@H](CN(C)C(=O)Nc2ccc(C(F)(F)F)cc2)[C@@H](C)CN([C@@H](C)CO)C(=O)c2cc(NS(=O)(=O)c3cccs3)ccc2O1	nt	-2	nt
C[C@@H]1CN([C@H](C)CO)C(=O)c2cccc(NS(C)(=O)=O)c2O[C@H]1CN(C)Cc1ccc(Cl)c(Cl)c1	-4	-3	6
C[C@H]1CN([C@@H](C)CO)C(=O)Cc2cc(NS(C)(=O)=O)ccc2O[C@H]1CN(C)Cc1ccc(C(F)(F)F)cc1	10	nt	8
